Experimental data published in ChEMBL document CHEMBL4011628, “Pharmacophore Identification and Scaffold Exploration to Discover Novel, Potent, and Chemically Stable Inhibitors of Acid Ceramidase in Melanoma Cells” (J Med Chem, 2017).
Activity calls are given as the source filed them. No cut-off for these calls is given here.

Tests used:
Acid ceramidase [1] = molecular target: Acid ceramidase (Homo sapiens, UniProt Q13510); assay: Inhibition of human C-terminal His-tagged acid ceramidase variant 1 expressed in HEK293 cells using fluorogenic substrate Rbm-14-12 preincubated for 30 mins followed by substrate addition measured after 1 hr by fluorogenic assay; assay type: cell-based
[2] = Half life in PBS buffer at pH 7.4 at 10 uM by UPLC/MS analysis; assay type: physicochemical
How it was run: (§1)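 Compound taken from 10 mM DMSO stock to 10 μM in PBS pH 7.4 (prewarmed) or acetate pH 4.5, held at 37 °C with shaking. Samples taken over time and diluted in ACN. Analysed by UPLC BEH C18 (30–100% ACN over 4 min) with qTOF HRMS in positive ion mode. Half-life from one-phase decay fit of peak area versus time.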

[3] = Half life in acetate buffer at pH 4.5 at 10 uM by UPLC/MS analysis; assay type: physicochemical; how it was run: as §1
[4] = Half life in mouse plasma at 2 uM up to 120 mins by UPLC/MS analysis; assay type: ADME, cell-free
How it was run: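 Mouse plasma with 5% DMSO, prewarmed 15 min at 37 °C; compound final 2.0 μM. Aliquots at 0, 5, 15, 30, 60 and 120 min quenched in cold ACN containing 200 nM warfarin internal standard. Spun 3500g, 15 min, 4 °C; supernatant run on UPLC/MS TQD. Half-life from one-phase decay fit of peak area versus time.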

Acid ceramidase [5] = molecular target: T1, Acid ceramidase (Homo sapiens, UniProt Q13510); assay: Inhibition of acid ceramidase in human G361 cells using fluorogenic substrate Rbm-14-12 preincubated for 2 hrs followed by substrate addition measured after 3 hrs by fluorogenic assay; assay type: cell-based
T1 sequence (Q13510 whole entry): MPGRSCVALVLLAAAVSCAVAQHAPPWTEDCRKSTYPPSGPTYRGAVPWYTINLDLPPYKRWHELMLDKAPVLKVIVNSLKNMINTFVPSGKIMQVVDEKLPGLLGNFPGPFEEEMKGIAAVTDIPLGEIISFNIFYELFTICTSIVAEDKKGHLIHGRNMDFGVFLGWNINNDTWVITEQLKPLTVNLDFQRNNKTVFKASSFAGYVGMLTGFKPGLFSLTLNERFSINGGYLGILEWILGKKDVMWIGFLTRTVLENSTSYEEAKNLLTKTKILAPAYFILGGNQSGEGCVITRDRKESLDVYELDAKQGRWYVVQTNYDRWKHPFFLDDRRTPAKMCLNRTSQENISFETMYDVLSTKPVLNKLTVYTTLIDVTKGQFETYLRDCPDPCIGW
How it was run: (§2)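 A375 (5 × 10^4) or G-361 (2.5 × 10^4) cells grown in DMEM with 10% FBS and 2 mM glutamine. Compounds or DMSO added 24 h after seeding, 2 h at 37 °C. Rbm-14-12 then added to 20 μM final for 3 h. Stopped with methanol/NaIO4; fluorescence read at ex 355/em 460. Run in triplicate; IC50 from four-parameter fit, mean ± SD of two independent experiments.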

Acid ceramidase [6] = molecular target: T1, Acid ceramidase; assay: Inhibition of acid ceramidase in human A375 cells using fluorogenic substrate Rbm-14-12 preincubated for 2 hrs followed by substrate addition measured after 3 hrs by fluorogenic assay; assay type: cell-based; how it was run: as §2
G-361 = assay: Cytotoxicity against human G361 cells assessed as […] in cell viability after 72 hrs by MTT assay; assay type: cell-based; details: g-361, 72 h
A-375 = assay: Cytotoxicity against human A375 cells assessed as […] in cell viability after 72 hrs by MTT assay; assay type: cell-based; details: a-375, 72 h
[7] = molecular target: T2, Acid ceramidase (Homo sapiens) (UniProt Q13510); assay: Covalent binding affinity to recombinant human acid ceramidase assessed as N-terminal CTSIVAEDK peptide adduct formation at 10:1 molar ratio of compound to protein after 1 hr by trypsin digestion-based UPLC-MS analysis
T2 sequence (whole entry): T1 sequence (Q13510 whole entry)
How it was run: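 Purified recombinant human AC (10 μg) preincubated 1 h at 37 °C in 20 mM acetate pH 4.5 with 3 mM DTT. Compound then added at 10:1 molar ratio to protein, 1 h at 37 °C; DMSO control. Stopped with cold acetone, pellet dried, redissolved in 50 mM (NH4)2CO3 pH 8. Trypsin 1:50 w/w overnight at 37 °C; peptides read by LC-MS.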

IC50 (Acid ceramidase [1]) [nM]	half-life at 10 µM [2] [min]	half-life at 10 µM [3] [min]	half-life at 2 µM [4] [min]	IC50 (Acid ceramidase [5]) [nM]	IC50 (Acid ceramidase [6]) [nM]	Activity [7]	Compound	Activity (G-361)	Activity (A-375)
29.3	13	42	13	–	–	–	Nc1nc2ccccc2n1C(=O)NCc1ccccc1	–	–
6.6	59	> 120	> 120	–	–	–	CCCCCCNC(=O)n1cnc2ccccc21	–	–
> 10000	–	–	–	–	–	–	O=C(NCCCCc1ccccc1)Nc1nc2ccccc2[nH]1	–	–
> 10000	–	–	–	–	–	–	CCCCCCNC(=O)Nc1nc2ccccc2s1	–	–
2.4	6	> 120	23	–	–	–	O=C(NCCCCc1ccccc1)N1C(=O)c2ccccc2C1=O	–	–
9.9	81	> 120	> 120	–	–	–	CCCCCCNC(=O)n1ncc2ccccc21	–	–
4.1	17	> 120	13	–	–	–	CCCCCCNC(=O)n1nnc2ccccc21	–	–
2.2	2	> 120	< 5	–	–	–	CCCCCCNC(=O)n1nnc2ncccc21	–	–
22.5	> 120	94	108	2800	1060	–	O=C(NCc1ccccc1)n1cnc2ccccc21	Non-Toxic	Non-Toxic
> 10000	–	–	–	–	–	–	O=C(NCCCCc1ccccc1)Nc1nc2ccccc2s1	–	–
21	> 120	> 120	> 120	–	–	–	O=C(NCCCCc1ccccc1)n1c(=O)n(C(=O)NCCCCc2ccccc2)c2ccccc21	–	–

Continued, compound first:

Compound	IC50 (Acid ceramidase [1]) [nM]	half-life at 10 µM [2] [min]	half-life at 10 µM [3] [min]	half-life at 2 µM [4] [min]	IC50 (Acid ceramidase [5]) [nM]	IC50 (Acid ceramidase [6]) [nM]	Activity [7]	Activity (G-361)	Activity (A-375)
Cc1ccc(CNC(=O)n2c(N)nc3ccccc32)cc1	7	23	34	< 5	–	–	–	–	–
O=C(NCCCCc1ccccc1)n1ncc2ccccc21	4.7	134	> 120	> 120	–	–	–	–	–
Cc1ccc(CNC(=O)n2cnc3ccccc32)cc1	14.8	> 120	> 120	94	928	505	–	Non-Toxic	Non-Toxic
Nc1nc2ccccc2n1C(=O)NCCCCc1ccccc1	0.9	14	43	9	–	–	–	–	–
Cc1cccc(CNC(=O)n2cnc3ccccc32)c1	8.3	56	> 120	71	–	–	–	–	–
COc1nc2ccccc2n1C(=O)NCCCCc1ccccc1	13.9	> 120	> 120	> 120	2780	967	Active	Non-Toxic	Non-Toxic
CCCCCCNC(=O)Nc1nc2ccccc2[nH]1	> 10000	–	–	–	–	–	–	–	–
Cc1ccccc1CNC(=O)n1cnc2ccccc21	55.9	58	82	44	–	–	–	–	–
Cc1nc2ccccc2n1C(=O)NCCCCc1ccccc1	1	7	8	11	–	–	–	–	–
O=C(NCCCCc1ccccc1)n1cnc2ccccc21	2.5	50	> 120	> 120	230	75.6	Active	Non-Toxic	Non-Toxic
O=C(NCCCCc1ccccc1)n1nnc2ncccc21	1.3	2	> 120	< 5	–	–	–	–	–
CCCCCCNC(=O)n1cc(F)c(=O)[nH]c1=O [CARMOFUR]	20.7	–	–	–	758	191	–	–	–
CCCCCCNC(=O)N1C(=O)c2ccccc2C1=O	7	9	> 120	29	–	–	–	–	–
CCCCCCNC(=O)Nc1nc2ccccc2o1	> 10000	–	–	–	–	–	–	–	–
Cc1ccccc1CNC(=O)n1c(N)nc2ccccc21	68.4	10	27	< 5	–	–	–	–	–
Cc1cccc(CNC(=O)n2c(N)nc3ccccc32)c1	8.5	11	27	< 5	–	–	–	–	–
O=C(NCCCCc1ccccc1)n1nnc2ccccc21	2.1	–	> 120	–	–	–	–	–	–
O=C(NCCCCc1ccccc1)n1c(=O)[nH]c2ccccc21	> 10000	> 120	> 120	> 120	–	–	–	–	–
O=C(NCCCCc1ccccc1)Nc1nc2ccccc2o1	> 10000	–	–	–	–	–	–	–	–
CCCCCCNC(=O)n1c(N)nc2ccccc21	2.4	–	–	–	–	–	–	–	–
